Assay results pooled from the literature.
Compare with care: the assays were run in different laboratories.
Target: cAMP-dependent protein kinase catalytic subunit PRKX (PRKX, Homo sapiens, UniProt P51817)
One construct used (P51817 1-358): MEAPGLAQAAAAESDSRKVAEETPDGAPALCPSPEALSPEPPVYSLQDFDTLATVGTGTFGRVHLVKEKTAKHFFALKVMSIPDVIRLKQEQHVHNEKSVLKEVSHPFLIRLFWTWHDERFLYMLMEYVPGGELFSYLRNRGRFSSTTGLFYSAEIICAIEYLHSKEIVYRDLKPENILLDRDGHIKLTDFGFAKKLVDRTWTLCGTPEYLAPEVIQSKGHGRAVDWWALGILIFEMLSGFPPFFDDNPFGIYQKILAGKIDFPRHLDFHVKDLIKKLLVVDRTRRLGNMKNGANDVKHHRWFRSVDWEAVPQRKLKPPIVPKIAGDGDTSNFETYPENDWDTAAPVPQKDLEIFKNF

O=C(N[C@H]1CCCCC/C=C\C2C[C@@]2(C(=O)O)NC(=O)[C@@H]2C[C@@H](Oc3ccncc3)CN2C1=O)OC1CCCC1 (some centres unmarked) — remaining binding (cell-free assay, competition with immobilised ligand; 1 µM): 80%
F[C@@H]1CCN(c2nccc(-c3cnn4ncccc34)n2)C1 — remaining binding (binding; 1 µM): 100%
C[C@@H](c1ccc(-n2cnc3c(N)ncnc32)cc1)N1CCc2nn(C)c(Cc3ccccc3)c2C1=O — remaining binding (binding, competition with immobilised ligand; 0.1 µM): 96%
CO[C@H]1CC[C@H](CNc2ccc(S(=O)(=O)NC(=O)c3ccc(N4CCN(CC5=C(c6ccc(Cl)cc6)CC(C)(C)CC5)CC4)cc3Oc3cnc4[nH]ccc4c3)cc2[N+](=O)[O-])CC1 — remaining binding (cell-free assay, competition with immobilised ligand; 1 µM): 100%
O=C(c1ccc(Nc2ncc(Cl)c(-c3ccc(Cl)s3)n2)cc1)N1CCC(N2CCCC2)CC1 — remaining binding (binding, competition with immobilised ligand; 1 µM): 95%
CCOC(=O)c1cc2cc(-c3cc(C(=O)NCc4ccc(C(=O)O)cc4)nn3C)ccc2[nH]1 — remaining binding (cell-free assay, competition with immobilised ligand; 0.1 µM): 100%
Cc1cnn2ncc(-c3ccnc(N(C)C)n3)c2c1 — remaining binding (binding; 1 µM): 85%
O=C(c1ccc(Nc2nccc(-c3cc4ccccc4s3)n2)cc1)N1CCC(N2CCCC2)CC1 — remaining binding (binding, competition with immobilised ligand; 1 µM): 83%
CNC(=O)[C@@H]1CC[C@@H](n2c(-c3ccc4cnccc4c3)nc3ccc(C(=O)NCc4cccc(C(N)=O)c4)cc32)C1 — remaining binding (binding, competition with immobilised ligand; 1 µM): 100%
O=C(Nc1c[nH]nc1C(=O)NC1CCNCC1)c1cc(F)cc(F)c1 — remaining binding (binding, competition with immobilised ligand; 1 µM): 94%
COCCOc1nc(-c2ccc(Cl)nc2)nc2c1CN(C(=O)c1ncn3ccccc13)CC2 — remaining binding (cell-free assay, competition with immobilised ligand; 0.1 µM): 100%
c1cnn2ncc(-c3ccnc(N4CCC45COC5)n3)c2c1 — remaining binding (binding; 1 µM): 68%
O=C(c1ccc(Nc2ncc(Cl)c(-c3cc4ccccc4s3)n2)cc1)N1CCC(N2CCCC2)CC1 — remaining binding (binding, competition with immobilised ligand; 1 µM): 67%
COc1ncc2cc3ccccc3nc2c1C#N — remaining binding (cell-free assay, competition with immobilised ligand; 5 µM): 82%
C[C@H]1CCN(c2nccc(-c3cnn4ncccc34)n2)C1 — remaining binding (binding; 1 µM): 100%
c1cncc(-c2cccc(Nc3nccc(NC4CCCCC4)n3)c2)c1 — remaining binding (binding, competition with immobilised ligand; 10 µM): 80%
C[C@@H]1CN(c2cc(-c3nn(C)c4ccc(OC5(C)CC5)cc34)ncn2)C[C@H](C)O1 — remaining binding (cell-free assay, competition with immobilised ligand; 1 µM): 92%
N[C@H]1CCN(c2nccc(-c3cnn4ncccc34)n2)C1 — remaining binding (binding; 1 µM): 100%
CNC(=O)Nc1ccc2c(c1)[C@@]1(CC2)OC(=O)N(CC(=O)N(Cc2ccc(F)cc2)[C@@H](C)C(F)(F)F)C1=O — remaining binding (cell-free assay, competition with immobilised ligand; 1 µM): 100%
CN(C)c1nccc(-c2cnn3ncccc23)n1 — remaining binding (binding; 1 µM): 100%
